Several values for one entry are separate records, joined by “and”; a condition that tells them apart may be missing. Equal values may be shown once.
How the values were obtained:
[1] = biological target: rat α-glucosidase; assay: α-glucosidase inhibition method; assay type: biochemical
Outline: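 Enzyme was the supernatant of rat intestinal acetone powder in saline, sonicated at 4 °C and spun at 1008 ×g (4 °C, 30 min). Test compound (20–300 µg/mL) and enzyme pre-incubated 5 min at 37 °C in 50 mM phosphate pH 6.8. 3 mM PNPG added, then 30 min at 37 °C and A405 read.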

[2] = biological target: T1, porcine pancreatic α-amylase (Sus scrofa, UniProt P00690); assay: biochemical; details: α-Amylase inhibition method IC50 value
T1 sequence (P00690 16-511): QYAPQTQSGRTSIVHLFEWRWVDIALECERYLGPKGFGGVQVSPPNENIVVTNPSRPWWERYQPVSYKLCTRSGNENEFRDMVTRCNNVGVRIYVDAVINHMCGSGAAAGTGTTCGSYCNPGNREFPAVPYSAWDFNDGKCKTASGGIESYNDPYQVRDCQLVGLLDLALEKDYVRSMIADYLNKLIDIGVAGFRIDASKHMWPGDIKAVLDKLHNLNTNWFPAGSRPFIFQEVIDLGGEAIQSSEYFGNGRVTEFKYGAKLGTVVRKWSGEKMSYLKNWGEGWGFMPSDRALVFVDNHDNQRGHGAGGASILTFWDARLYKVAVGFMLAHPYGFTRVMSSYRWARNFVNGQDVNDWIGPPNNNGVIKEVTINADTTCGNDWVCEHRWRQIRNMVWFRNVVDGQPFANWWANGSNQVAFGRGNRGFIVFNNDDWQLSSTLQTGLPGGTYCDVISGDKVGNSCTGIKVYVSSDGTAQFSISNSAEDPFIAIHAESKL

[3] = DPPH free radical scavenging assay
Outline: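 Test compound (20–300 µg/mL) mixed with an equal volume of DPPH solution, shaken vigorously, then kept 30 min in the dark at room temperature. Absorbance read at 517 nm. % scavenging = (OD control − OD sample)/OD control × 100, and IC50 derived from this. Ascorbic acid (10–150 µg/mL) served as positive control.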

[4] = ABTS radical scavenging assay
Outline: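 ABTS radical cation formed by mixing 7 mM ABTS with 2.4 mM ammonium persulfate (1:1) and leaving 18–24 h in the dark at room temperature. Test compound (20–300 µg/mL) added to the ABTS solution and absorbance read at 734 nm. % inhibition = (OD control − OD sample)/OD control × 100, and IC50 taken from this. Ascorbic acid (10–150 µg/mL) served as positive control.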

α-Glucosidase inhibition method IC50 value [1] | IC50 [2] | DPPH Assay IC50 value [3] | ABTS Assay IC50 value [4] | Compound
238 µg/mL | 559 µM | 488 µg/mL and 488.06 µg/mL |  | CN(O)N=Nc1ccc(S(=O)(=O)Nc2nccs2)cc1 [ST-1, 3ـhydroxyـ3ـmethylـ1ـ(4ـ(Nـ(thiazolـ2ـyl)sulfamoyl)phenyl)triazene]
280.03 µg/mL | 550 µM | 565.88 µg/mL |  | O=S(=O)(Nc1nccs1)c1ccc(N=NN(O)c2ccccc2)cc1 [ST-4, 3ـhydroxyـ3ـphenylـ1ـ(4ـ(Nـ(thiazolـ2ـyl)sulfamoyl)phenyl)triazene]
219 µg/mL | 707 µM | 532.35 µg/mL | 232.39 µg/mL and 232.393 µg/mL | CCN(O)N=Nc1ccc(S(=O)(=O)Nc2nccs2)cc1 [ST-2, 3ـhydroxyـ3ـethylـ1ـ(4ـ(Nـ(thiazolـ2ـyl)sulfamoyl)phenyl)triazene]
341 µg/mL | 558 µM | 472.08 µg/mL | 92.075 µg/mL | Cc1cccc(N(O)N=Nc2ccc(S(=O)(=O)Nc3nccs3)cc2)c1 [ST-5, 3ـhydroxyـ3ـ(3ـmethylphenyl)ـ1ـ(4ـ(Nـ(thiazolـ2ـyl)sulfamoyl)phenyl)triazene]
252 µg/mL | 586 µM | 662 µg/mL and 662.79 µg/mL | 160.145 µg/mL | CCCN(O)N=Nc1ccc(S(=O)(=O)Nc2nccs2)cc1 [ST-3, 3ـhydroxyـ3ـpropylـ1ـ(4ـ(Nـ(thiazolـ2ـyl)sulfamoyl)phenyl)triazene]

More lines, now with the values behind:

Compound | α-Glucosidase inhibition method IC50 value [1] | IC50 [2] | DPPH Assay IC50 value [3] | ABTS Assay IC50 value [4]
Cc1ccc(N(O)N=Nc2ccc(S(=O)(=O)Nc3onc(C)c3C)cc2)cc1 [SF-6, 3ـhydroxyـ3ـ(4ـmethylphenyl)ـ1ـ(4ـ(Nـ(3,4ـdimethylisoxazolـ5ـyl)sulfamoyl)phenyl)triazene] | 329 µg/mL | 612 µM | 587.28 µg/mL | 70 µg/mL and 70.62 µg/mL
Cc1cc(NS(=O)(=O)c2ccc(N=NN(O)c3ccccc3)cc2)no1 [SM-4, 3ـhydroxyـ3ـphenylـ1ـ(4ـ(Nـ(5ـmethylisoxazolـ3ـyl)sulfamoyl)phenyl)triazene] | 249 µg/mL | 469 µM | 583.31 µg/mL | 104.13 µg/mL
C[C@H]1O[C@H](O[C@H]2[C@H](O)[C@@H](O)[C@@H](O[C@H]3[C@H](O)[C@@H](O)C(O)O[C@@H]3CO)O[C@@H]2CO)[C@H](O)[C@@H](O)[C@@H]1N[C@H]1C=C(CO)[C@@H](O)[C@H](O)[C@H]1O (some centres unmarked) [acarbose, reference compound] | 12.21 (acarbose) μg/mL |  |  | 
Cc1cccc(N(O)N=Nc2ccc(S(=O)(=O)Nc3cc(C)on3)cc2)c1 [SM-5, 3ـhydroxyـ3ـ(3ـmethylphenyl)ـ1ـ(4ـ(Nـ(5ـmethylisoxazolـ3ـyl)sulfamoyl)phenyl)triazene] | 314.43 µg/mL | 519 µM | 660 µg/mL and 660.39 µg/mL | 81.50 µg/mL
Cc1noc(NS(=O)(=O)c2ccc(N=NN(O)c3ccccc3)cc2)c1C [SF-4, 3ـhydroxyـ3ـphenylـ1ـ(4ـ(Nـ(3,4ـdimethylisoxazolـ5ـyl)sulfamoyl)phenyl)triazene] | 233 µg/mL | 452 µM | 578.76 µg/mL | 
CCCN(O)N=Nc1ccc(S(=O)(=O)Nc2onc(C)c2C)cc1 [SF-3, 3ـhydroxyـ3ـpropylـ1ـ(4ـ(Nـ(3,4ـdimethylisoxazolـ5ـyl)sulfamoyl)phenyl)triazene] | 235.55 µg/mL | 419 µM | 490.82 µg/mL | 218.94 µg/mL
Cc1noc(NS(=O)(=O)c2ccc(N=NN(C)O)cc2)c1C [SF-1, 3ـhydroxyـ3ـmethylـ1ـ(4ـ(Nـ(3,4ـdimethylisoxazolـ5ـyl)sulfamoyl)phenyl)triazene] | 270 µg/mL | 531 µM | 556.65 µg/mL | 
CCCN(O)N=Nc1ccc(S(=O)(=O)Nc2cc(C)on2)cc1 [SM-3, 3ـhydroxyـ3ـpropylـ1ـ(4ـ(Nـ(5ـmethylisoxazolـ3ـyl)sulfamoyl)phenyl)triazene] | 222.91 µg/mL | 624 µM | 624 µg/mL | 282.32 µg/mL
Cc1cc(NS(=O)(=O)c2ccc(N=NN(C)O)cc2)no1 [SM-1, 3ـhydroxyـ3ـmethylـ1ـ(4ـ(Nـ(5ـmethylisoxazolـ3ـyl)sulfamoyl)phenyl)triazene] |  | 698 µM | 426 µg/mL and 426.75 µg/mL | 252.96 µg/mL
Cc1cccc(N(O)N=Nc2ccc(S(=O)(=O)Nc3onc(C)c3C)cc2)c1 [SF-5, 3ـhydroxyـ3ـ(3ـmethylphenyl)ـ1ـ(4ـ(Nـ(3,4ـdimethylisoxazolـ5ـyl)sulfamoyl)phenyl)triazene] | 292 µg/mL | 546 µM and 548 µM | 423 µg/mL and 423.91 µg/mL | 164.34 µg/mL
O=C1O[C@H]([C@@H](O)CO)C(O)=C1O [ascorbic acid, reference compound] |  |  | 29.12 (ascorbic acid) μg/mL | 69.13 (ascorbic acid) μg/mL
Cc1ccc(N(O)N=Nc2ccc(S(=O)(=O)Nc3cc(C)on3)cc2)cc1 [SM-6, 3ـhydroxyـ3ـ(4ـmethylphenyl)ـ1ـ(4ـ(Nـ(5ـmethylisoxazolـ3ـyl)sulfamoyl)phenyl)triazene] | 262.74 µg/mL | 425 µM | 550.32 µg/mL | 250.26 µg/mL
CCN(O)N=Nc1ccc(S(=O)(=O)Nc2onc(C)c2C)cc1 [SF-2, 3ـhydroxyـ3ـethylـ1ـ(4ـ(Nـ(3,4ـdimethylisoxazolـ5ـyl)sulfamoyl)phenyl)triazene] | 248.64 µg/mL | 625 µM | 614.17 µg/mL | 229.83 µg/mL
CCN(O)N=Nc1ccc(S(=O)(=O)Nc2cc(C)on2)cc1 [SM-2, 3ـhydroxyـ3ـethylـ1ـ(4ـ(Nـ(5ـmethylisoxazolـ3ـyl)sulfamoyl)phenyl)triazene] | 201.99 µg/mL | 376 µM |  | 401.72 µg/mL
